From ChEMBL document CHEMBL1147861, “SAR studies on a novel series of human cytomegalovirus primase inhibitors” (Bioorg Med Chem Lett, 2007)

What was measured:
Human betaherpesvirus 5 [1] = test: Antiviral activity against HCMV infected HFF cells after 5 days by dot blot assay; format: functional, organism-based
How it was run: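 HFF fibroblasts infected with luciferase-expressing recombinant CMV (rCMVLUC), then cultured 5 days across a range of drug concentrations. Viral DNA harvested, immobilized on membrane, hybridized with radiolabeled CMV-specific probe. IC50 = concentration giving 50% reduction of membrane-bound radioactivity relative to vehicle-only infected cells.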

Human betaherpesvirus 5 [2] = test: Antiviral activity against HCMV infected HFF cells after 5 to 7 days by viral yield assay; format: functional
How it was run: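 rCMVLUC-infected HFF cells incubated 5–7 days with varying drug concentrations; viral yield determined by immunofluorescence using human anti-HCMV antiserum.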

[3] = Cytotoxicity against HFF cells by alamar blue assay; format: cell-based; details: human
How it was run: (§1)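 Cells seeded and exposed to a range of compound concentrations; Alamar blue added at 0, 24, 48 and 72 h, fluorescence read after further 3 h incubation. IC50 = concentration inhibiting cell growth by 50%.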

[4] = Cytotoxicity against human Jurkat cells by alamar blue assay; format: cell-based; how it was run: as §1
[5] = Cytotoxicity against human bone marrow cells assessed as inhibition of CFU-GM formation after 15 days; format: cell-based, Bone marrow cell
How it was run: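 Human bone marrow cells washed in IMDM–2% FBS, viable nucleated/mononuclear cells counted, adjusted to 10⁶ cells/mL, drug added, diluted 1:10 in methylcellulose medium and plated. After 15 days at 37 °C, humid 5% CO₂, CFU-GM colonies counted microscopically; IC50 = concentration halving colony formation.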

[6] = Oral bioavailability in rat; format: ADME, organism-based; details: in vivo
[7] = Clearance in rat; format: ADME, organism-based; details: in vivo
[8] = Bioavailability in rat at 2 mg/kg, po; format: ADME, organism-based; details: in vivo
[9] = Human betaherpesvirus 5, HFF, 120 h

Compound | IC50 (Human betaherpesvirus 5 [1]; [9]) [nM] | other results
Cc1nc(NCc2ccccc2OC(F)(F)F)nc(-n2ccnc2C)c1[N+](=O)[O-] | 200 | 
Cc1nc(N[C@H]2COC[C@H]2C)nc(-n2ccnc2C)c1[N+](=O)[O-] | 200 | 
Nc1nc2c(ncn2COC(CO)CO)c(=O)[nH]1 [GANCICLOVIR] | 1000 | EC99.9 (Human betaherpesvirus 5 [2]): 5 µM; CC50 [3]: > 100000 nM; CC50 [4]: > 100000 nM; CC50 at 360 h [5]: 30000 nM
Cc1nc(NC2CCC(C)CC2)nc(-n2ccnc2C)c1[N+](=O)[O-] (stereo not given) | 200 | 
Nc1ccn(C[C@@H](CO)OCP(=O)(O)O)c(=O)n1.O.O [CIDOFOVIR] | 350 | EC99.9 (Human betaherpesvirus 5 [2]): 0.9 µM; CC50 [3]: 100000 nM; CC50 [4]: 100000 nM; CC50 at 360 h [5]: 6000 nM
Cc1nc(NCc2cccc(Cl)c2Cl)nc(-n2ccnc2C)c1[N+](=O)[O-] | 200 | 
Cc1nc(N[C@H]2CCOC[C@@H]2C)nc(-n2ccnc2C)c1[N+](=O)[O-] | 130 | bioavailability [6]: 57%; clearance [7]: 36.7 mL/min/kg
Cc1nc(NC2CCSC2)nc(-n2ccnc2C)c1[N+](=O)[O-] (stereo not given) | 250 | 
CCC(C)Nc1nc(C)c([N+](=O)[O-])c(-n2ccnc2C)n1 (stereo not given) | 500 | 
Cc1nc(NCc2ccc(F)cc2Cl)nc(-n2ccnc2C)c1[N+](=O)[O-] | 250 | 
Cc1nc(NC2CCCOC2C)nc(-n2ccnc2C)c1[N+](=O)[O-] (stereo not given) | 700 | 
Cc1nc(NCC2CCCCC2)nc(-n2ccnc2C)c1[N+](=O)[O-] | 120 | 
Cc1nc(NCc2ccccn2)nc(-n2ccnc2C)c1[N+](=O)[O-] | 500 | 
Cc1nc(NC2CCC[C@@H](C)C2)nc(-n2ccnc2C)c1[N+](=O)[O-] (stereo not given in full) | 150 | 
Cc1nc(NC2CCC[C@H](C)C2)nc(-n2ccnc2C)c1[N+](=O)[O-] (stereo not given in full) | 150 | 
Cc1nc(N[C@H]2CC=CC[C@@H]2C)nc(-n2ccnc2C)c1[N+](=O)[O-] | 300 | 
Cc1cccc(CNc2nc(C)c([N+](=O)[O-])c(-n3ccnc3C)n2)c1 | 500 | 
Cc1nc(NCc2ccc(C(F)(F)F)cc2)nc(-n2ccnc2C)c1[N+](=O)[O-] | 200 | 
Cc1nc(NCc2ccc(C(F)(F)F)cc2F)nc(-n2ccnc2C)c1[N+](=O)[O-] | 200 | 
Cc1nc(NC2CCOCC2)nc(-n2ccnc2C)c1[N+](=O)[O-] | 3000 | 
Cc1nc(N[C@@H]2COC[C@@H]2C)nc(-n2ccnc2C)c1[N+](=O)[O-].Cl |  | IC50 (Human betaherpesvirus 5 [1]; hff): 130 nM; bioavailability [6]: 21%; clearance [7]: 23.3 mL/min/kg; EC99.9 (Human betaherpesvirus 5 [2]): 0.4 µM; CC50 [3]: 100000 nM; CC50 [4]: 50000 nM; CC50 at 360 h [5]: 50000 nM
Cc1nc(N[C@H]2CCS(=O)(=O)[C@@H]2C)nc(-n2ccnc2C)c1[N+](=O)[O-] | 2000 | 
Cc1nc(NCc2ccc(F)c(F)c2)nc(-n2ccnc2C)c1[N+](=O)[O-] | 400 | 
Cc1nc(NCc2cccnc2)nc(-n2ccnc2C)c1[N+](=O)[O-] | 800 | 
Cc1nc(N[C@H]2CC=CC[C@H]2C)nc(-n2ccnc2C)c1[N+](=O)[O-] | 1500 | 
Cc1nc(NC(C)CCC(C)C)nc(-n2ccnc2C)c1[N+](=O)[O-] (stereo not given) | 2300 | 
Cc1nc(N[C@@H]2COC[C@@H]2C)nc(-n2ccnc2C)c1[N+](=O)[O-] | 150 | 
Cc1nc(NCc2cc(C(F)(F)F)cc(C(F)(F)F)c2)nc(-n2ccnc2C)c1[N+](=O)[O-] | 15000 | 

The next lines start with results.

IC50 (Human betaherpesvirus 5 [1]; [9]) [nM] | Compound | other results
500 | Cc1nc(N[C@@H]2CCO[C@@H]2C)nc(-n2ccnc2C)c1[N+](=O)[O-] | 
130 | Cc1nc(NC(C)CC(C)C)nc(-n2ccnc2C)c1[N+](=O)[O-] (stereo not given) | 
200 | CCSCCNc1nc(C)c([N+](=O)[O-])c(-n2ccnc2C)n1 | 
> 5000 | Cc1nc(NC2CCS(=O)(=O)CC2)nc(-n2ccnc2C)c1[N+](=O)[O-] | 
300 | Cc1nc(NCc2cccc(OC(F)(F)F)c2)nc(-n2ccnc2C)c1[N+](=O)[O-] | 
150 | Cc1nc(NCc2ccc(F)cc2)nc(-n2ccnc2C)c1[N+](=O)[O-] | 
250 | Cc1nc(NCc2cccc(F)c2)nc(-n2ccnc2C)c1[N+](=O)[O-] | 
400 | Cc1nc(NC[C@@H]2OCCC[C@H]2C)nc(-n2ccnc2C)c1[N+](=O)[O-] | 
350 | Cc1nc(NC(C)CCc2ccccc2)nc(-n2ccnc2C)c1[N+](=O)[O-] (stereo not given) | 
90 | CC[C@H]1CCCC[C@@H]1Nc1nc(C)c([N+](=O)[O-])c(-n2ccnc2C)n1 | 
4000 | Cc1nc(NCC2CCCCO2)nc(-n2ccnc2C)c1[N+](=O)[O-] (stereo not given) | 
500 | Cc1nc(NC2CCCC2C)nc(-n2ccnc2C)c1[N+](=O)[O-] (stereo not given) | 
100 | Cc1nc(NC2CCC(C)C2)nc(-n2ccnc2C)c1[N+](=O)[O-] (stereo not given) | 
900 | COCC(C)Nc1nc(C)c([N+](=O)[O-])c(-n2ccnc2C)n1 (stereo not given) | 
1600 | Cc1ccc(CNc2nc(C)c([N+](=O)[O-])c(-n3ccnc3C)n2)cc1 | 
80 | Cc1nc(NC2CCCCC2C)nc(-n2ccnc2C)c1[N+](=O)[O-] (stereo not given) | 
100 | CC[C@@H]1CC=CC[C@@H]1Nc1nc(C)c([N+](=O)[O-])c(-n2ccnc2C)n1 | 
300 | Cc1nc(NCc2ccc(Cl)cc2)nc(-n2ccnc2C)c1[N+](=O)[O-] | 

IC50 (Human betaherpesvirus 5 [1]; [9]) [nM] | Compound | other results
200 | Cc1nc(NCc2ccc(Cl)c(Cl)c2)nc(-n2ccnc2C)c1[N+](=O)[O-] | 
200 | Cc1nc(NC2CCCCC2)nc(-n2ccnc2C)c1[N+](=O)[O-] | 
200 | Cc1ccccc1CNc1nc(C)c([N+](=O)[O-])c(-n2ccnc2C)n1 | 
700 | Cc1nc(N[C@H]2CCCC[C@H]2C)nc(-n2ccnc2C)c1[N+](=O)[O-] | 
1000 | CCNc1nc(C)c([N+](=O)[O-])c(-n2ccnc2C)n1 | 
100 | Cc1nc(N[C@H]2CCCC[C@@H]2C)nc(-n2ccnc2C)c1[N+](=O)[O-] | 
2300 | COCCCNc1nc(C)c([N+](=O)[O-])c(-n2ccnc2C)n1 | 
1000 | Cc1nc(NCC2CCCO2)nc(-n2ccnc2C)c1[N+](=O)[O-] (stereo not given) | 
600 | Cc1nc(NC2CCCC2)nc(-n2ccnc2C)c1[N+](=O)[O-] | 
600 | Cc1nc(N[C@@H]2CCO[C@H]2C)nc(-n2ccnc2C)c1[N+](=O)[O-] | 
300 | COc1cccc(CNc2nc(C)c([N+](=O)[O-])c(-n3ccnc3C)n2)c1 | 
300 | Cc1nc(NCC2OCCC2C)nc(-n2ccnc2C)c1[N+](=O)[O-] (stereo not given) | 
150 | Cc1nc(NCc2cc(F)ccc2F)nc(-n2ccnc2C)c1[N+](=O)[O-] | 
1300 | CCS(=O)(=O)CCNc1nc(C)c([N+](=O)[O-])c(-n2ccnc2C)n1 | 
2000 | Cc1nc(N)nc(-n2ccnc2C)c1[N+](=O)[O-] | bioavailability [8]: 59%
300 | Cc1nc(NCCC(C)C)nc(-n2ccnc2C)c1[N+](=O)[O-] | 
400 | Cc1nc(NC2CCSCC2)nc(-n2ccnc2C)c1[N+](=O)[O-] | 
